# Screening data from PubChem.
# Most compounds without a hit are left out; they make up all but 9.6% or so of the library.
# L major viab = Leishmania major promastigote growth inhibition, primary screen; Leishmania major promastigotes, resazurin fluorescence viability; inhibition, % at 10 µM; actives 9% (n = 200,000); AID 1063, 2008; in the data active = inhibition above about 50%;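 note: promastigotes grown with compound for 44 hours at 28 °C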
# APP 5UTR inh = inhibitors of APP translation via 5'UTR reporter, primary screen, APP 5'UTR luciferase, SH-SY5Y cells; actives 0.82% (n = 190,000); inhibition, % at 2 µM; SH-SY5Y APP 5'UTR-luciferase reporter, luminescence;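 active = inhibition above a set limit, derived from the sample mean plus 3 SD, cut at about 45% in these data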
# BaF3 parental = parental Ba/F3 cell viability inhibition, counter-screen for JAK2V617F inhibitor project, murine pro-B, CellTiter-Glo luminescence | CellTiter-Glo ATP luminescence | actives 1.1% (n = 220,000) | AID 1486, 2009 | inhibition, % at 5.6 µM;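 active = inhibition above a per-campaign cutoff, the mean inhibition of all tested compounds plus 3 SD, cut at about 27% in these data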
# Ba/F3 V617F tox = reduced viability of JAK2V617F-dependent Ba/F3 cells, primary screen, JAK2V617F inhibitor project, cell-based, Ba/F3 EpoR-JAK2V617F, luminescence | ATP luminescence | actives 1.1% (n = 220,000) | inhibition, % at 5.6 µM | AID 1446, 2008;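 active = inhibition above the campaign mean plus 3 SD over all tested compounds, cut at about 24% in these data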;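 note: cytokine-independent growth of Ba/F3 cells driven by EpoR plus mutant JAK2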
# MT stabilize HCS = microtubule stabilizers in HeLa cells, primary screen, imaging, high-content imaging; HeLa tubulin immunostaining HCS, 24 h; share of cells brighter than vehicle mean+2SD; % tubulin-high responders, % at 10 µM; actives 0.83% (n = 200,000);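 active = plate Z-score above 3 for both tubulin-high and condensed-nucleus cell shares, with cell loss under 80%, at 10 µM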;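 note: anti alpha tubulin signal scored within the nucleus-defined area of each cell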
# b-catenin transl = modulators of beta-catenin nuclear translocation, primary screen, imaging, HeLa cells, immunofluorescence, high-content | nuclear translocation activity, % at 5 µM | actives 0.3% (n = 190,000);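 active = nuclear translocation activity above 50% at 5 µM, with a well cell count of 50 or more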;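 note: per-cell ratio of nuclear to cytoplasmic median beta-catenin stain intensity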
#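 Test system: HeLa cells, endogenous beta-catenin; Compound: single 5 µM dose plus 0.02–20 µM confirmation series; Times: compound exposure 24 h at 37°C; Signal: fluorescence imaging of beta-catenin antibody stain plus DAPI; Read-out: % activation, nuclear-to-cytoplasmic median beta-catenin signal ratio per cell.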
# Hits are given with their value; 0 = inactive; - = not tested or not shown.
SMILES,L major viab,APP 5UTR inh,BaF3 parental,Ba/F3 V617F tox,MT stabilize HCS,b-catenin transl
O=C(Nc1ccc(N2CCCC2)c(Cl)c1)c1ccc([N+](=O)[O-])o1,100.5,78.5,0,74.8,0,0
Cc1cc(NCCCN2CCOCC2)n2ncc(-c3ccc(Cl)cc3)c2n1,99,0,0,0,0,0
COc1ccccc1N=Nc1nc(-c2ccccc2)c(-c2ccccc2)[nH]1,67.2,0,0,0,0,0
CCCc1cnc(N2CCN(S(=O)(=O)c3cccs3)CC2)nc1,-,-,0,0,-,0
O=C(Nc1nnc(C2CC2)o1)c1ccc(S(=O)(=O)N2CCCc3ccccc32)cc1,99,0,-,-,0,0
C[N+]1(CC(=O)NNc2c3ccccc3nc3ccccc23)CCOCC1,0,0,28.9,0,0,0
Cc1cccc(Nc2nnc(SCC(=O)NCc3cccs3)s2)c1,0,0,0,0,0,0
Cc1ccccc1-n1nc(CSc2nc3ccccc3[nH]2)c(-c2ccccc2)c1N,0,0,0,0,0,0
COc1cccc(-c2csc(N3CCN(C(=O)Nc4ccc(Cl)cc4)CC3)n2)c1,0,0,0,0,0,0
COc1ccc(CC(=O)Nc2ccc(N3CCOCC3)cc2)cc1OC,-,-,0,0,-,0
Cc1ccc(N/N=C(\C#N)C(=N)N2CCOCC2)cc1,86.8,0,0,0,0,-
COc1ccc(CN2CC(C(=O)NCCC(C)C)CC2=O)cc1 (centres undefined),100,0,0,0,0,0
CC(C)NC(=O)C(=O)NNC(=O)CCc1ccccc1,0,0,0,0,0,0
c1ccc(-c2nc(NCCCn3ccnc3)c3oc4ccccc4c3n2)cc1,99.7,0,0,0,0,0
OCC1(Cc2ccccc2Cl)CCN(C/C=C/c2ccccc2)CC1,88,0,0,0,0,0
CCn1c(=O)c(=O)[nH]c2cc(C(=O)NC3CCCc4ccccc43)ccc21 (centres undefined),0,0,0,0,29,0
CC(C)CCNC(=O)C(CC(C)C)N(Cc1ccc2c(c1)OCO2)C(=O)c1snc(C(N)=O)c1N (centres undefined),92,0,0,0,0,0
COc1cc(C=C2C(=O)c3ccccc3C2=O)ccc1O,-,-,0,0,-,0
COc1c(C)cc(C(=O)C2CCCN(C(=O)c3cc4nc(C)cc(C)n4n3)C2)cc1C (centres undefined),0,0,0,0,0,0
Cc1ccc(CNC(=O)NC23CC4CC(CC(C4)C2)C3)cc1,0,0,0,0,0,-
Cc1coc2c1C(=O)C(=O)c1c-2ccc2c1CCCC2(C)C,98,0,0,0,0,0
Nc1c(S(=O)(=O)c2cccc(Cl)c2)c2nc3ccccc3nc2n1/N=C/c1ccc(O)c(O)c1,100,0,0,0,0,0
CCOC(=O)C(C(=O)OCC)[C@@H]1CS(=O)(=O)C[C@H]1C(C(=O)OCC)C(=O)OCC,0,0,0,0,0,0
O=C(Cc1cccc2ccccc12)N/N=C/c1ccc(Sc2cccc3cccnc23)o1,0,54,0,0,0,-
COc1ccc(-c2nc(CN3CCN(c4cc(C)nc(C)c4)CC3)c(C)o2)c2ccccc12,100.5,0,0,0,0,0
SMILES,L major viab,APP 5UTR inh,BaF3 parental,Ba/F3 V617F tox,MT stabilize HCS,b-catenin transl
CCCn1c(NC(=O)c2ccc(Cl)c(S(=O)(=O)N3CCCC3)c2)nc2ccccc21,72,0,0,0,0,0
O=C(NCCc1ccc(Cl)cc1)Nc1ccc(Cl)cc1,-,-,0,0,-,0
O=C(OCC#CCSc1nnc(-c2cccc3ccccc23)o1)c1ccco1,0,0,0,0,0,0
Cc1ccccc1N=C(NO)c1nonc1N,0,0,0,0,0,0
COc1ccc(NC(=S)N(CCCN2CCOCC2)C(C)c2cc3cccc(OC)c3o2)cc1 (centres undefined),0,0,0,0,0,0
COC(=O)c1[nH]c2ccc(F)cc2c1NS(=O)(=O)c1ccc(OC)cc1OC,97.0,0,0,0,0,0
O=C(NCc1ccco1)c1ccc(COc2ccccc2Cl)cc1,0,0,0,0,0,0
Cc1ccc(/C=C/C(=O)Nc2nc3ccccc3[nH]2)cc1,0,0,0,0,0,0
Cc1ccccc1-n1c(C)nnc1SCC(=O)N(C)C1CCS(=O)(=O)C1 (centres undefined),0,0,0,0,0,0
Cc1ccc(SCC(=O)NC(=O)NCCC(C)C)c(C)c1,0,0,0,0,0,0
On1nnc2ccccc21,-,-,0,0,-,0
COC(=O)C(NC(=O)c1ccc(F)cc1)(Nc1ncc(S(=O)(=O)c2ccc([N+](=O)[O-])cc2)s1)C(F)(F)F (centres undefined),58,0,0,0,0,-
O=C(Nc1ccccc1)N1CCCCC1c1cccnc1 (centres undefined),77,0,0,0,0,-
COc1ccc(C)cc1NC(=O)c1ccc([N+](=O)[O-])cc1[N+](=O)[O-],53,0,0,0,0,0
Cc1cc(C)nc(N2CCCC(C(=O)NC(C)C)C2)n1 (centres undefined),0,0,0,0,0,0
O=C(Cc1coc(-c2ccc(F)cc2)n1)NCc1ccccc1,0,0,0,0,0,0
COc1ccccc1N1CCN(C(=O)COc2ccc(S(=O)(=O)NC(C)(C)C)cc2)CC1,0,0,0,0,0,0
COc1ccc(Br)cc1CN1CCCC(C(=O)N2CCCCCC2)C1 (centres undefined),85.1,0,0,0,0,0
COCC1CCCN(Cc2cn(Cc3ccccc3)nc2-c2cc3ccccc3o2)C1 (centres undefined),64,0,0,0,0,0
CC1(C)CC(=O)C=C(N2CCN(C3=CC(=O)CC(C)(C)C3)CC2)C1,-,-,-,-,-,0
CCOC(=O)c1c(-c2ccccc2)oc2ccc(O)c(CN(C)C)c12,100,0,0,0,0,-
CC1=NNC(=O)/C1=C\c1cn(-c2ccccc2)nc1-c1ccccc1,100,0,0,0,0,0
CCCNC(=S)N1CCC(c2nc3cc(C)c(C)cc3[nH]2)CC1,0,0,0,0,0,0
O=C(C[n+]1cc(-c2ccc(Cl)c(Cl)c2)n2c1CCC2)N1c2ccccc2Sc2ccccc21,53.8,0,0,0,0,0
Cc1c(Br)cc(C(=O)NCCCN2CCOCC2)c(C)c1C,61.1,0,0,0,0,0
O=C1CSC(c2ccccn2)N1c1ccc(Br)cc1 (centres undefined),0,0,0,0,0,0
CN(Cc1ccccc1)S(=O)(=O)c1ccc(Cl)c(C(=O)OCC(N)=O)c1,-,-,0,0,-,0
Cc1ccccc1NS(=O)(=O)c1cc(C(=O)NCCSC2CCCCC2)ccc1C,100,0,0,0,0,0
